Three compounds from ChEMBL document CHEMBL3421585, “Structure-Based Design of Potent and Selective Inhibitors of the Metabolic Kinase PFKFB3” (J Med Chem, 2015) can be followed below.

One data set is filed under the species Homo sapiens. Put plainly: Selectivity ratio of IC50 for recombinant human PFKFB2 to IC50 for recombinant human PFKFB3. Put shortly:
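Ratio of the PFKFB2 enzyme IC50 to the PFKFB3 enzyme IC50. Each IC50 is the mean of at least two independent measurements, reported in micromolar, with SEM ±0.2 log units.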

Data set [1] addresses 6-phosphofructo-2-kinase/fructose-2,6-bisphosphatase 1 (Homo sapiens, UniProt P16118). Put plainly: Inhibition of recombinant human PFKFB1 using fructose 6 phosphate as substrate assessed as ADP generation after 1 hr by ADP Glo assay. A general note: ADP-Glo first removes unused ATP, then detects ADP through luciferase.
The test system of another data set is A549. Put plainly: Cytotoxicity against human A549 cells assessed as cell viability after 4 hrs. It is filed as cell-based. The note with it: a549, 4 h.
In data set [2] the target is T1, 6-phosphofructo-2-kinase/fructose-2,6-bisphosphatase 3 (Homo sapiens, UniProt Q16875). The data set can be described thus: Inhibition of recombinant human PFKFB3 using fructose 6 phosphate as substrate assessed as ADP generation after 1 hr by ADP Glo assay.
For data set [3], the target named is 6-phosphofructo-2-kinase/fructose-2,6-bisphosphatase 2 (Homo sapiens, UniProt O60825). The data set can be described thus: Inhibition of recombinant human PFKFB2 using fructose 6 phosphate as substrate assessed as ADP generation after 1 hr by ADP Glo assay.
Data set [4] deals with T1, 6-phosphofructo-2-kinase/fructose-2,6-bisphosphatase 3. The data set can be described thus: Inhibition of PFKFB3 in human A549 cells assessed as reduction of fructose-1,6-bisphosphate formation after 4 hrs by MS/MS analysis. The format is cell-based. Put shortly: (§1)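 A549 cells; fructose-1,6-bisphosphate or lactate production measured.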
Data set [5] is described as follows: Lipophilicity, log D of the compound at pH 7.4. The settings on record: buffer.
Data set [6] concerns the target T1, 6-phosphofructo-2-kinase/fructose-2,6-bisphosphatase 3. Put plainly: Inhibition of PFKFB3 in human A549 cells assessed as decrease in lactate secretion after 4 hrs. It is filed as cell-based. Put shortly: as §1
Data set [7] in a line: Clearance in CD1 mouse at 2.5 uM/kg, po and iv. It is filed as ADME, organism-based. The settings on record: in vivo. The method in brief:
(§2)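 CD1 mice dosed po and iv at 2.5 µMol/kg.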

Data set [8] in a line: Fraction unbound in rat plasma. The format is ADME, cell-free.
Data set [9] in a line: Fraction unbound in mouse plasma. It is filed as ADME, cell-free.
Data set [10] in a line: Aqueous solubility of the compound at pH 7.4. The note with it: buffer. The format is physicochemical.
Data set [11] is described as follows: Oral bioavailability in CD1 mouse at 2.5 uM/kg. The note with it: in vivo. The format is ADME, organism-based. Put shortly:
as §2

The nature of data set [12]: Half life in human hepatocytes. The format is ADME, cell-based, Hepatocyte.
A short description of data set [13]: Cmax in nude mouse at 124 umol/kg. It is filed as ADME, organism-based. Details: dose 124 umol/kg. The settings on record: in vivo.
A short description of data set [14]: Fraction unbound in human plasma. The format is ADME, cell-free.
Data set [15] is described as follows: Apparent intrinsic permeability in human Caco2 cells at pH 6.5. The note with it: Caco-2, pH 6.5. It is filed as ADME, cell-based.
Data set [16] can be described thus: Half life in rat hepatocytes. The format is ADME, cell-based, Hepatocyte.
Data set [17] is described as follows: Half life in CD1 mouse at 2.5 uM/kg, iv. The format is ADME, organism-based. The settings on record: in vivo. Put shortly: as §2
Data set [18] is described as follows: Volume of distribution at steady state in Wistar rat at 3.1 uM/kg, po and 2.5 uM/kg, iv. The format is ADME, organism-based. The settings on record: in vivo, read-out: Vdss. Put shortly: (§3)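 Male Wistar Han rats, 10-12 weeks old (n=2), given 3.1 µMol/kg po and 2.5 µMol/kg iv in 5% DMSO / 95% Captisol (30% in water).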
A short description of data set [19]: Clearance in Wistar rat at 3.1 uM/kg, po and […] uM/kg, iv. The format is ADME, organism-based. The note with it: in vivo.
Data set [20] in a line: Half life in mouse hepatocytes. The format is ADME, cell-based, Hepatocyte.
Data set [21] in a line: Half life in Wistar rat at 2.5 uM/kg, iv. The format is ADME, organism-based. The note with it: in vivo. The method in brief:
as §3

Data set [22] is described as follows: Volume of distribution at steady state in CD1 mouse at 2.5 uM/kg, po and iv. It is filed as ADME, organism-based. The note with it: in vivo, read-out: Vdss. Put shortly: as §2
The nature of data set [23]: Efflux ratio of apparent intrinsic permeability in human Caco2 cells. The format is ADME, cell-based. The note with it: Caco-2.
A short description of data set [24]: AUC in nude mouse at 124 umol/kg. It is filed as ADME, organism-based. The note with it: plasma.

Converted amounts (≈) assume the structure as drawn.

T1 sequence (Q16875 whole entry): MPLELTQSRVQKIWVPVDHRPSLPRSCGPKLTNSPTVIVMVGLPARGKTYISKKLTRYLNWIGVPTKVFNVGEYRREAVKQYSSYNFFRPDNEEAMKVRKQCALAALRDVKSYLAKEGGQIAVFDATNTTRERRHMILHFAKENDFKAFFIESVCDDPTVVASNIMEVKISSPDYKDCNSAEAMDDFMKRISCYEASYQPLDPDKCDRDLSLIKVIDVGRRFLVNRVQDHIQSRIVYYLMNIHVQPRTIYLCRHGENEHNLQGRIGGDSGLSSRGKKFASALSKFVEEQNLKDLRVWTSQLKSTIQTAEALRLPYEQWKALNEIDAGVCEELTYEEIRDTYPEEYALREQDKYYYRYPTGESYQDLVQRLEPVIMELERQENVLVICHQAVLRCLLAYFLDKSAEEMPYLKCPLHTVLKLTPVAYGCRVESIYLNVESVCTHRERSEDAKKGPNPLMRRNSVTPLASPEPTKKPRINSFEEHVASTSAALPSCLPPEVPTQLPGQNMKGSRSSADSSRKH
Sequence of 6-phosphofructo-2-kinase/fructose-2,6-bisphosphatase 2 (O60825 whole entry): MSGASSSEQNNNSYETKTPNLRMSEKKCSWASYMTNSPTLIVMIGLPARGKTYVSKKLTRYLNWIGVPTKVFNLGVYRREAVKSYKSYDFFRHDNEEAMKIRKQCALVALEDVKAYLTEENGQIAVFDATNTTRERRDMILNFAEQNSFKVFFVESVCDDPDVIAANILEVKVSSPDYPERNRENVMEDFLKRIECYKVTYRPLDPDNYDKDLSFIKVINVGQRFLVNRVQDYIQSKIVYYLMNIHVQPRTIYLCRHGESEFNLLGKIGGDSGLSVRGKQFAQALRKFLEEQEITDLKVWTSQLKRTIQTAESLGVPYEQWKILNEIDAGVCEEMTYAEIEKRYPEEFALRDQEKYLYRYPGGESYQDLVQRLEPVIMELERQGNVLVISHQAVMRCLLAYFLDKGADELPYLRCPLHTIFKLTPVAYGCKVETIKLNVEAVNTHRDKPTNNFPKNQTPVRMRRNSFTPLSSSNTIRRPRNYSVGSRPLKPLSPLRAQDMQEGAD
Sequence of 6-phosphofructo-2-kinase/fructose-2,6-bisphosphatase 1 (P16118 whole entry): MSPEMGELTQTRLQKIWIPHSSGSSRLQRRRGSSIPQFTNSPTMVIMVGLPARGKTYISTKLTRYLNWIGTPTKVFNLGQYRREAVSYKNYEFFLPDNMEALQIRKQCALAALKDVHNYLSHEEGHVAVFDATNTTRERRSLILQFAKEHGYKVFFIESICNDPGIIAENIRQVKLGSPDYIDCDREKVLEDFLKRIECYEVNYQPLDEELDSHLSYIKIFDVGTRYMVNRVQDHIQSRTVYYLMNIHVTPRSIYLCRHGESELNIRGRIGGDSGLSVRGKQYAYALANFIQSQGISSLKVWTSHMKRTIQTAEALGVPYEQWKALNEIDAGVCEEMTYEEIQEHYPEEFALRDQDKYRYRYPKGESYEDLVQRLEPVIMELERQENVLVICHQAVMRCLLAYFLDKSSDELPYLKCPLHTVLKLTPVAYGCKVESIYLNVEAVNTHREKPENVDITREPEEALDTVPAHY

Consider `CC(C)Cn1nc(C#N)c2cc(Oc3ccc(NC(=O)[C@@H]4CCCN4)cc3)ccc21`, for which the Ratio IC50 in the data set listed under Homo sapiens was 4. Also, the IC50 (in general, the concentration that inhibits the measured activity by half) in data set [1] came to 0.294 µM; in data set [2], 0.004 µM; in [3], 0.015 µM; in data set [4], 0.297 µM; in data set [6], 15.4 µM. Also, in the data set on A549, the Activity result is “Toxic”. Moreover, the logD (usually the decadic logarithm of the distribution of all forms, ionised or not, between an organic phase and buffer at a given pH) in [5] stood at 3.6.

Take `CC(C)Cn1cc(C#N)c2cc(Oc3ccc(NC(=O)[C@@H]4CCCN4)cc3)ccc21`: in data set [7], the clearance at […] came to 38 mL/min/kg. Moreover, in the data set listed under Homo sapiens, the Ratio IC50 came to 17. The figures for the fraction unbound in data set [8], in data set [9] and in data set [14] were below 0.0003, 0.0164 and 0.0033, respectively. Further, in data set [10], the solubility (commonly how much of the substance goes into solution per volume) was determined as 48 µM (≈ 19.3 µg/mL). Further, the IC50 in data set [1] was found to be 2.06 µM; in data set [2], 0.023 µM; in [3], 0.384 µM; in [4], 0.343 µM; in [6], 5.77 µM. In addition, the Activity result with A549 is “Toxic”. Moreover, in data set [11], the bioavailability – broadly, dose-corrected exposure relative to a reference, in per cent – at […] turned out to be 42%. For the same compound, the half-life (as a rule, the time needed for the level to fall by half in the phase considered) in [12] stood at 28 min; in data set [16] it was 21 min; in data set [20], 21 min. Besides, the highest level in data set [13] (Cmax) was 35 µM. Also, the apparent permeability (Papp) – broadly, the rate of passage across a membrane or cell layer, normalised by area and donor concentration – in [15] came to 13.4 ×10⁻⁶ cm/s. The half-life at […] in data set [17] is 84 min; in data set [21] it was 204 min. In data set [18], the Vd amounted to 0.4 L/kg. The clearance in [19] amounted to 2 mL/min/kg. For the same compound, the Vd at […] in data set [22] stood at 3.3 L/kg. Moreover, the efflux ratio (as a rule, a quotient of directional permeabilities that is used to spot active efflux) in data set [23] came to 4.6. The logD in data set [5] was determined as 3.5. In addition, the AUC – broadly, the area under the concentration-time curve, a measure of exposure – in data set [24] turned out to be 259 µM·h.

On to `CCn1cc(C#N)c2cc(Oc3ccc(NC(=O)[C@@H]4CCCN4)cc3)ccc21`, for which the IC50 turned out to be 22.1 µM in data set [1]; 0.112 µM in [2]; 1.82 µM in data set [3]; 3.05 µM in data set [4]; 12 µM in [6]. Also, the Activity result with A549 was “Non-toxic”. Besides, the logD in data set [5] was 2.9.
